Data on 14 compounds can be found in ChEMBL document CHEMBL3091445, “The 3,7-diazabicyclo[3.3.1]nonane scaffold for subtype selective nicotinic acetylcholine receptor ligands. Part 2: carboxamide derivatives with different spacer motifs” (Bioorg Med Chem, 2013).

For assay [1], the target named is T1, Neuronal acetylcholine receptor; alpha4/beta2 (Homo sapiens) (UniProt P17787+P43681). In words: Partial agonist activity at human alpha4beta2 nAChR expressed in Xenopus oocytes at 10 uM incubated for 8 secs followed by compound washout measured after 241 secs by two-electrode voltage clamp technique. It is filed as cell-based. (Two-electrode voltage clamp holds a large cell at a set potential and records current.)

The target in assay [2] is T2, Nicotinic acetylcholine receptor alpha1/beta1/epsilon/delta (Mus musculus) (UniProt P04756+P09690+P02716+P20782). Put plainly: Agonist activity at mouse muscle alpha1beta1epsilondelta nAChR expressed in Xenopus oocytes at 10 uM incubated for 8 secs followed by compound washout measured after 241 secs by two-electrode voltage clamp technique. It is filed as cell-based.

The target of assay [3] is T2, Nicotinic acetylcholine receptor alpha1/beta1/epsilon/delta (Mus musculus). Put plainly: Agonist activity at mouse muscle alpha1beta1epsilondelta nAChR expressed in Xenopus oocytes at 1 uM incubated for 8 secs followed by compound washout measured after 241 secs by two-electrode voltage clamp technique. It is filed as cell-based.
In assay [4] the target is T3, Neuronal acetylcholine receptor; alpha3/beta4 (Homo sapiens) (UniProt P30926+P32297). In words: Antagonist activity at human alpha3beta4 nAChR expressed in Xenopus oocytes at 1 uM incubated for 8 secs followed by compound washout measured after 241 secs by two-electrode voltage clamp technique. It is filed as cell-based.
In assay [5] the target is T3, Neuronal acetylcholine receptor; alpha3/beta4 (Homo sapiens). Put plainly: Agonist activity at human alpha3beta4 nAChR expressed in Xenopus oocytes at 1 uM incubated for 8 secs followed by compound washout measured after 241 secs by two-electrode voltage clamp technique. It is filed as cell-based.
The target of assay [6] is T1, Neuronal acetylcholine receptor; alpha4/beta2 (Homo sapiens). In words: Partial agonist activity at human alpha4beta2 nAChR expressed in Xenopus oocytes at 1 uM incubated for 8 secs followed by compound washout measured after 241 secs by two-electrode voltage clamp technique. It is filed as cell-based.
The target of assay [7] is Neuronal acetylcholine receptor subunit alpha-7 (Homo sapiens) (UniProt P36544). In words: Agonist activity at human alpha7 nAChR expressed in Xenopus oocytes at 1 uM incubated for 12 secs followed by compound washout measured after 181 secs by two-electrode voltage clamp technique. It is filed as cell-based.
Chain of Neuronal acetylcholine receptor subunit alpha-7 (Homo sapiens) (P36544 whole entry): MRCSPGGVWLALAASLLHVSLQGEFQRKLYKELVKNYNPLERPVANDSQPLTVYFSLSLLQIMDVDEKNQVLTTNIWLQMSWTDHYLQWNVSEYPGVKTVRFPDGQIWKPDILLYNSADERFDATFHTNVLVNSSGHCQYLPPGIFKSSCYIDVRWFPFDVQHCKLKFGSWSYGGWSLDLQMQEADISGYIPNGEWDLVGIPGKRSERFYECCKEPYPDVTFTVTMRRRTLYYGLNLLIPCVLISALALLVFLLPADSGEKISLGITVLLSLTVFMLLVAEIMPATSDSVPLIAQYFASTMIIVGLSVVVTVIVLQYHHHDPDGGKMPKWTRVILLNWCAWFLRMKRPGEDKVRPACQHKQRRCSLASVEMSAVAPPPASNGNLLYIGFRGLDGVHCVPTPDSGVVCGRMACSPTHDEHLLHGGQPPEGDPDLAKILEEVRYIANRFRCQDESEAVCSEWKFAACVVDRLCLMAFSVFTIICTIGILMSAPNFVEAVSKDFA
The target is the same in assay [8]. In words: Antagonist activity at human alpha7 nAChR expressed in Xenopus oocytes assessed as inhibition of acetylcholine-induced effect at 1 uM incubated for 12 secs followed by compound washout measured after 181 secs by two-electrode voltage clamp technique. It is filed as cell-based.
In assay [9] the target is T2, Nicotinic acetylcholine receptor alpha1/beta1/epsilon/delta (Mus musculus). In words: Antagonist activity at mouse muscle alpha1beta1epsilondelta nAChR expressed in Xenopus oocytes assessed as inhibition of acetylcholine-induced effect at 1 uM incubated for 8 secs followed by compound washout measured after 241 secs by two-electrode voltage clamp technique. It is filed as cell-based.

The target in assay [10] is T3, Neuronal acetylcholine receptor; alpha3/beta4 (Homo sapiens). Put plainly: Agonist activity at human alpha3beta4 nAChR expressed in Xenopus oocytes at 10 uM incubated for 8 secs followed by compound washout measured after 241 secs by two-electrode voltage clamp technique. It is filed as cell-based.
The target in assay [11] is Neuronal acetylcholine receptor subunit alpha-7 (Rattus norvegicus, UniProt Q05941). In words: Displacement of [3H]methyllycaconitine from Sprague-Dawley rat brain alpha7 nAChR after 120 mins by liquid scintillation counting analysis. It is filed as tissue-based. In outline:
(§1)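 Radioligand competition binding gave Ki values, reported as mean ± SEM from 2–10 independent experiments.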

Assay [12] concerns the target Neuronal acetylcholine receptor; alpha4/beta2 (Rattus norvegicus, UniProt P09483+P12390). Put plainly: Displacement of [3H]epibatidine from Sprague-Dawley rat brain alpha4beta2 nAChR after 90 mins by liquid scintillation counting analysis. In outline: as §1
Background: In a radioligand displacement assay an active substance lowers the binding of a labelled ligand.

Assay [13] is described as follows: Displacement of [3H]epibatidine from calf adrenal alpha3beta4 nAChR after 90 mins by liquid scintillation counting analysis. Details: species or system Bos taurus.
Assay [14] in a line: Displacement of [3H]epibatidine from Torpedo californica electroplax (alpha1)2beta1gammadelta nAChR after 90 mins by liquid scintillation counting analysis. Details: species or system Tetronarce californica.

SMILES strings stand for the structures. Calls of active or inactive are those of the source. The rule behind the calls is not given here.

Chain of Neuronal acetylcholine receptor; alpha4/beta2 (P09483 whole entry): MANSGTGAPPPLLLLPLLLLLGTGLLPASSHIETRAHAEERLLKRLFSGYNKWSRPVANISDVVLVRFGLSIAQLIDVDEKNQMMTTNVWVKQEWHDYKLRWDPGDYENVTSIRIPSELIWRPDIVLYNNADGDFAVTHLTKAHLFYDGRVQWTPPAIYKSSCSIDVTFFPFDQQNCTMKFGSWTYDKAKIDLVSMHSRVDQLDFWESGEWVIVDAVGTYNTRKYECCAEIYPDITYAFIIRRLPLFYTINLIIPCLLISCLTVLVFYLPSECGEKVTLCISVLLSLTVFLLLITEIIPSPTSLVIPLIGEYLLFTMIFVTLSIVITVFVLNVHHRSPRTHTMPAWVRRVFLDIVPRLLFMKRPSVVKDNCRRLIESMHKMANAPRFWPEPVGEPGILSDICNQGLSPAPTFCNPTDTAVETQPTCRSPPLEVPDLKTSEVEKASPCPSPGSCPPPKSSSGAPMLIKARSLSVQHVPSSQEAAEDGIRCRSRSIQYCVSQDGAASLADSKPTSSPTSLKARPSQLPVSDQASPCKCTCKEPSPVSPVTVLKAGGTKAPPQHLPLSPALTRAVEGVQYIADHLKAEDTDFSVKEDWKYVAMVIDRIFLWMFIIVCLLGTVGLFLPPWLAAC
Chain of Neuronal acetylcholine receptor; alpha4/beta2 (P12390 whole entry): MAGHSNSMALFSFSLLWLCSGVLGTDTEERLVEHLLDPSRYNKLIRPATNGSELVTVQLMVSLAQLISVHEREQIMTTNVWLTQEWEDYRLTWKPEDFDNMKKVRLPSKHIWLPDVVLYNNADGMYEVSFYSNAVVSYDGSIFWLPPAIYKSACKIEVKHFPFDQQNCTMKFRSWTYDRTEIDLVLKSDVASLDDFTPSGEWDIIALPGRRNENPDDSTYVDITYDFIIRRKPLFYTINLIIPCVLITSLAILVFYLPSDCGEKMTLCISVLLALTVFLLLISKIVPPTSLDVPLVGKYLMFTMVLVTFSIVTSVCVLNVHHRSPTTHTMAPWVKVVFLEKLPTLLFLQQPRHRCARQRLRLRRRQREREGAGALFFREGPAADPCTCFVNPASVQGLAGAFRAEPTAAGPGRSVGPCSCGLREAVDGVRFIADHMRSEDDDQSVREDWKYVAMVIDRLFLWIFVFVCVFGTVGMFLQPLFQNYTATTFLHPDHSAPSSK
Chain of Neuronal acetylcholine receptor subunit alpha-7 (Q05941 whole entry): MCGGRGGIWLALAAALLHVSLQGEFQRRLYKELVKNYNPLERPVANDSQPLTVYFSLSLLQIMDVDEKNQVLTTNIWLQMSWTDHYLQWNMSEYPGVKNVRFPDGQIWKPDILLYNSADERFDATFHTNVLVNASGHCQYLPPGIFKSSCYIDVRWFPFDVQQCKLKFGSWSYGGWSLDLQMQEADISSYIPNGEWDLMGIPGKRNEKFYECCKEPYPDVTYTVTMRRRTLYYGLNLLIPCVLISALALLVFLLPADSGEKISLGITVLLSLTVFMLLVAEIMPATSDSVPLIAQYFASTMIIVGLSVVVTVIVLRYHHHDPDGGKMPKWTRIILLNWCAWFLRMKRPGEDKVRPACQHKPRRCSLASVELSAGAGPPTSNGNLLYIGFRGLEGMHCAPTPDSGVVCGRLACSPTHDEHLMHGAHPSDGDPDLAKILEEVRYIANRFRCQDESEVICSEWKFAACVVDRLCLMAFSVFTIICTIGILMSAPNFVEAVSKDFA

Usually Ki stands for the equilibrium dissociation constant of an inhibitor or competing ligand from its target. Turning to `O=C(Cc1ccccc1)N1C[C@@H]2CNC[C@@H](C2)C1`, the outcome in [1] and in assay [6] was Active. Besides, the outcome in assay [2], in assay [3], in assay [4], in assay [5], in assay [7] and in [10] was inactive. In addition, the inhibition entry in [8] and in assay [9] was “inactive” in each case. For the same compound, the values for the Ki in [11] and in assay [12] were over 10000 nM and 57.6 nM, respectively.
With `Cc1cc(CC(=O)N2C[C@@H]3CNC[C@@H](C3)C2)on1`, the result in assay [3], in assay [4], in [5] and in [7] was inactive. For the same compound, the result in assay [6] was Active. For the same compound, the inhibition result in [8] and in assay [9] was “inactive” in each case. The results for the Ki in [11], in assay [13] and in assay [12] were over 1000 nM, over 1000 nM and 46.9 nM, respectively.
In the case of `O=C(/C=C/c1ccc2c(c1)OCO2)N1C[C@@H]2CNC[C@@H](C2)C1`, the outcome in assay [1] and in [6] was Active. The result in [2], in assay [3], in [4], in assay [5], in assay [7] and in assay [10] was inactive. The inhibition result in assay [8] and in [9] was “inactive” each time. For the same compound, the Ki in assay [14] is over 5000 nM; in assay [11], over 1000 nM; in [13], over 1000 nM; in assay [12], 36.9 nM.
`O=C(/C=C/c1cccnc1)N1C[C@@H]2CNC[C@@H](C2)C1`: the outcome in assay [1] and in [6] was Active. Also, the outcome in [2], in assay [3], in assay [4], in [5], in [7] and in assay [10] was inactive. The inhibition result in assay [8] and in [9] was “inactive” in each case. The Ki in assay [14] was over 5000 nM; in assay [11], over 1000 nM; in assay [13], over 1000 nM; in [12], 32.6 nM.
`O=C(/C=C/c1ccsc1)N1C[C@@H]2CNC[C@@H](C2)C1`: the outcome in assay [1] was Active. Further, the outcome in [2], in assay [4] and in assay [10] was inactive. For the same compound, the inhibition entry in assay [8] and in [9] was “inactive” in each case. Moreover, the Ki is over 10000 nM in assay [11] and 57.1 nM in assay [12].
For `O=C(C#Cc1ccccc1)N1C[C@@H]2CNC[C@@H](C2)C1`, the outcome in assay [1] was Active. Moreover, the result in assay [2], in assay [4] and in [10] was inactive. Further, the inhibition result in assay [8] and in assay [9] was “inactive” each time. In addition, the Ki is over 1000 nM in assay [14], over 5000 nM in assay [11], over 1000 nM in assay [13] and 10.9 nM in [12].
`O=C(CCc1ccccc1)N1C[C@@H]2CNC[C@@H](C2)C1`: the result in assay [1] and in assay [6] was Active. The result in assay [2], in assay [3], in assay [4], in assay [5], in [7] and in assay [10] was inactive. Besides, the inhibition entry in assay [8] and in assay [9] was “inactive” each time. Also, the Ki was over 10000 nM in assay [11], 396 nM in [13] and 52.5 nM in assay [12].
Turning to `COc1ccc(/C=C/C(=O)N2C[C@@H]3CNC[C@@H](C3)C2)cc1`, the result in assay [1] and in assay [6] was Active. Besides, the result in assay [2], in assay [3], in [4], in [5], in [7] and in assay [10] was inactive. The inhibition result in assay [8] and in [9] was “inactive” throughout. The compound also displayed a Ki in assay [12] of 39.6 nM.
On to `O=C(CCc1cccnc1)N1C[C@@H]2CNC[C@@H](C2)C1`, for which the outcome in assay [1] was Active. The result in assay [2], in [4] and in assay [10] was inactive. Further, the inhibition entry in [8] and in assay [9] was “inactive” throughout. For the same compound, the Ki in assay [14] is over 5000 nM; in assay [11], over 5000 nM; in assay [13] it was over 5000 nM; in assay [12], 39 nM.
As for `O=C(/C=C/c1cccc(Cl)c1)N1C[C@@H]2CNC[C@@H](C2)C1`, in assay [1], the outcome was Active. Besides, the result in [2], in [4] and in [10] was inactive. Moreover, the inhibition result in assay [8] and in assay [9] was “inactive” in each case. The Ki in assay [11] was over 10000 nM; in [12], 23.7 nM.
As to `O=C(COc1ccccc1Cl)N1C[C@@H]2CNC[C@@H](C2)C1`, the Ki in assay [14] is over 5000 nM; in assay [11], over 5000 nM; in [13] it was over 5000 nM; in assay [12], 548 nM.
As for `O=C(/C=C/c1ccc(F)cc1)N1C[C@@H]2CNC[C@@H](C2)C1`, the outcome in assay [1] was Active. For the same compound, the result in assay [2] and in assay [4] was inactive. The inhibition entry in assay [8] and in assay [9] was “inactive” throughout. The Ki was over 10000 nM in assay [14], over 5000 nM in assay [11], over 5000 nM in assay [13] and 20.7 nM in assay [12].
With `O=c1c(-c2ccccc2)ccc2n1C[C@@H]1CNC[C@H]2C1`, the Ki is over 10000 nM in assay [14], over 10000 nM in assay [11], over 10000 nM in [13] and 128 nM in [12].
As to `O=C(Cc1ccc2ccccc2c1)N1C[C@@H]2CNC[C@@H](C2)C1`, the outcome in assay [1] was Active. For the same compound, the outcome in assay [2], in [4] and in [10] was inactive. The inhibition entry in [8] and in assay [9] was “inactive” in each case. The Ki in [14] was over 5000 nM; in [11], over 1000 nM; in assay [13] it was over 1000 nM; in [12] it was 10.2 nM.
